ChEMBL document CHEMBL4513216, “Probing the Open Global Health Chemical Diversity Library for Multistage-Active Starting Points for Next-Generation Antimalarials” (ACS Infect Dis, 2020)

Test: Toxicity liver stage against HepG2, at 10uM
Format: cell-based
Set-up: test concentration 10 uM, cell line HepG2-A16-CD81EGFP
Conditions: human, HepG2-A16-CD81EGFP cells; read-out: INHIBITION
In short: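 Uninfected HepG2-A16-CD81EGFP cells, 3 × 10^3 per well, 1536-well, plated on prespotted compound at 10 μM final, parasite-free screening media added to match infected plates; puromycin 10 μM positive, DMSO 0.5% negative; run in parallel with 48 h PbLuc assay at 37 °C, 5% CO2; viability by CellTiter-Glo luminescence, normalized to controls.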

`Cc1cccc(N2CCN(C(=O)CCCC(=O)N(C)C)C(C)C2)n1` (stereo unspecified) showed a cytotoxicity at 10 µM of 14.6%.
Molecule `Cc1cc(NC(=O)CCN2CCCC2Cn2cncn2)no1` (stereo unspecified) has a cytotoxicity at 10 µM of 4.26%.
`COCc1nc(C(=O)N2CCCC2c2cccc(C)c2)cs1` (stereo unspecified) gave a cytotoxicity at 10 µM of -8.93%.
In the case of `O=C(C1CCCC1)N1CCC2(CC1)OCCO2`, the cytotoxicity at 10 µM is reported as 2.53%.
`COCCc1nc(CSc2ccncc2)n(C)n1` gave a cytotoxicity at 10 µM of -5.93%.
In the case of `CCN(CC)c1ccc(CNC(=O)N2CCC(C#N)CC2)cc1`, the cytotoxicity at 10 µM is reported as -11.4%.
Work on `Cc1cccc2c1nc(CCO)n2-c1ccc(C(=O)N2CCCC2)o1` yielded a cytotoxicity at 10 µM of 7.39%.
Work on `NC(=O)c1csc(N2CCN(C3CCc4ccccc4C3)CC2)n1` (stereo unspecified) yielded a cytotoxicity at 10 µM of 1.67%.
For `CCCS(=O)(=O)N1C[C@@H]2CN(Cc3cccs3)CCO[C@@H]2C1`, the cytotoxicity at 10 µM was -145%.
`COc1ccc(COCC(O)CSc2ccc(NC(C)=O)cc2)cc1` (stereo unspecified) showed a cytotoxicity at 10 µM of 8.22%.
In the case of `Cc1cc(CN2CCN(S(C)(=O)=O)CC(C(=O)N(C)C)C2)no1` (stereo unspecified), the cytotoxicity at 10 µM is reported as -9.74%.
`CN(C)CC(NC(=O)c1ccn(C)c(=O)c1)c1ccccc1` (stereo unspecified) gave a cytotoxicity at 10 µM of -5.85%.
In the case of `COCCN1CCC(c2nc3ccc(N4CCCC4)cn3n2)CC1`, the cytotoxicity at 10 µM is reported as 11.8%.
Molecule `CSCC(CCO)NC(=O)Nc1cc(Br)ccc1C` (stereo unspecified) has a cytotoxicity at 10 µM of -11.1%.
For `COc1ncnc(N(C)C)c1NC(=O)c1cscc1C`, the cytotoxicity at 10 µM was -1.7%.
`CS(=O)(=O)NCc1ccc(C(=O)NCc2ccc3c(c2)CCC3)o1` gave a cytotoxicity at 10 µM of -5.61%.
`CC(C)c1nc(CN2CCOC(Cn3cncn3)C2)cs1` (stereo unspecified) showed a cytotoxicity at 10 µM of -4.39%.
With `Cc1cc(C)n(-c2cncc(NCCC(=O)NC(C)C)n2)n1` the cytotoxicity at 10 µM was 1.06%.
In the case of `O=C(NCCCN1CCOCC1)c1ccn(COc2ccc(Br)cc2)n1`, the cytotoxicity at 10 µM is reported as 5.39%.
Molecule `O=C(c1ccccc1-c1nnn[nH]1)N1CCOC(C(F)(F)F)C1` (stereo unspecified) has a cytotoxicity at 10 µM of -1.67%.
With `C[C@@H](CO)Nc1nccc(-c2cnc3sc(Cl)cn3c2=O)n1` the cytotoxicity at 10 µM was 2.52%.
`COc1cc(I)c(Cl)cc1C(=O)N(C)CC(=O)NC(C)(C)C` gave a cytotoxicity at 10 µM of 15.4%.
`CC(O)CCn1ccc2[nH]c(=O)c(C#N)cc2c1=O` (stereo unspecified) showed a cytotoxicity at 10 µM of 5.66%.
`CC(C)Oc1ccc(CNC(=O)CC(F)(F)F)cc1F` showed a cytotoxicity at 10 µM of -1.08%.
With `CCCC1(CNCc2ncc[nH]2)CCC1` the cytotoxicity at 10 µM was 2.24%.
Work on `Cc1ncccc1CNCC1CCCN1c1cccnn1` (stereo unspecified) yielded a cytotoxicity at 10 µM of -14.2%.
For `CN(C)CCN1CCOCC2(C1)CN(Cc1ccsc1)CCO2` (stereo unspecified), the cytotoxicity at 10 µM was -0.439%.
Molecule `NC(=O)C1CCN(C(=O)CCn2ccc3ccc(F)cc32)CC1` has a cytotoxicity at 10 µM of -6.83%.
For `O=C1NCCN(C(=O)CN2CCOC2=O)C1c1cccc(F)c1` (stereo unspecified), the cytotoxicity at 10 µM was 8.91%.
For `CCS(=O)(=O)N1CCN(CC(F)(F)F)CC1`, the cytotoxicity at 10 µM was -1.99%.
`Cc1cc(C)n(CC2CN(CC(=O)NC3CCOCC3)CCO2)n1` (stereo unspecified) showed a cytotoxicity at 10 µM of -11.1%.
Work on `Cc1nn2cccnc2c1C(=O)N1CCCC(Nc2ccccc2)C1` (stereo unspecified) yielded a cytotoxicity at 10 µM of 5.82%.
Molecule `COCCCNC(=O)NCc1cccn1Cc1ccccc1C` has a cytotoxicity at 10 µM of 2.88%.
Work on `COc1ccc(C(=O)N2CC[C@H](CO)[C@H](O)C2)c(C)c1` yielded a cytotoxicity at 10 µM of -11.5%.
With `COc1ccc(CCNCc2ccco2)cc1OC` the cytotoxicity at 10 µM was -0.0184%.
For `CC1(C)OCC2(CO1)CN(C(=O)c1ccccc1Br)C2`, the cytotoxicity at 10 µM was -7.31%.
`COc1cccc(C(C)N2CCN(S(=O)(=O)c3ccccc3)CC2)c1` (stereo unspecified) gave a cytotoxicity at 10 µM of 5.11%.
Work on `COc1ccc(-c2cc[nH]n2)cc1CNC1CCCC1` yielded a cytotoxicity at 10 µM of -52.8%.
With `CCOc1ccccc1-n1c(C2CCC2)n[nH]c1=O` the cytotoxicity at 10 µM was 4.18%.
Molecule `CCc1n[nH]c(C2CN(CCS(C)(=O)=O)CCO2)n1` (stereo unspecified) has a cytotoxicity at 10 µM of -18%.
`COC1CCN(S(=O)(=O)N2C[C@H](c3ccccc3)[C@@H](N)C2)CC1` gave a cytotoxicity at 10 µM of 11.8%.
`Cc1cc(C)c(C#N)c(NCCSc2nncn2C)n1` gave a cytotoxicity at 10 µM of -1.01%.
`Cn1cc(CCCN2CCN(Cc3cccc(O)c3)CC2)cn1` showed a cytotoxicity at 10 µM of -52.5%.
Molecule `CCS(=O)(=O)N1CCC2(CC(=O)N(c3cncnc3)C2)C1` (stereo unspecified) has a cytotoxicity at 10 µM of -0.298%.
Molecule `COc1ccc(CC(=O)NCCNS(=O)(=O)c2ccc(C)cc2)cc1` has a cytotoxicity at 10 µM of -143%.
Work on `COCCNC(=O)c1cn(C(C)(C)C)c2ncccc12` yielded a cytotoxicity at 10 µM of 2.74%.
Molecule `CC(C)Nc1nc2c(s1)C(=O)CN(C(=O)NCc1ccccc1)C2` has a cytotoxicity at 10 µM of 75.6%.
In the case of `Cc1ccccc1Cc1cnc(NC(=O)C2CNC(=O)N2)s1` (stereo unspecified), the cytotoxicity at 10 µM is reported as -3.37%.
`CNC(=O)C1(c2cnccn2)CCCN1C(=O)Cc1ccsc1` (stereo unspecified) gave a cytotoxicity at 10 µM of 4.12%.
`COc1cc(F)c(S(=O)(=O)NCc2ccnc(N(C)C)n2)cc1OC` gave a cytotoxicity at 10 µM of -147%.
With `OCCOCc1nnn2c1CN(c1ncccn1)CCC2` the cytotoxicity at 10 µM was -10.5%.
In the case of `COCCCNc1c(-c2ccc(C)cc2)c(=O)c1=O`, the cytotoxicity at 10 µM is reported as 12.5%.
With `Cc1ccc(CN2CCOCC3(C2)CN(c2ccc(C)s2)C(=O)CO3)o1` (stereo unspecified) the cytotoxicity at 10 µM was 7.31%.
Work on `CCc1nc(C)c(C(=O)NCCNc2ncccn2)s1` yielded a cytotoxicity at 10 µM of -2.16%.
For `COCCNC(=O)CSCc1nc(O)c2cc(C(C)C)sc2n1`, the cytotoxicity at 10 µM was -3.46%.
`O[C@@H]1C[C@@H](c2nc(-c3ccccc3)no2)N(CC2CCCCC2)C1` showed a cytotoxicity at 10 µM of -2.74%.
